Laboratory results taken from ChEMBL document CHEMBL4270565, “Design, synthesis and antimicrobial evaluation of propylene-tethered ciprofloxacin-isatin hybrids” (Eur J Med Chem, 2018).
Values after ≈ are worked out from the molar mass of the structure shown.

Columns and labels:
[1] = system: Staphylococcus epidermidis; test: Antibacterial activity against methicillin-sensitive Staphylococcus epidermidis ATCC 12228 after 18 to 24 hrs by two-fold serial dilution method; type: functional
How it was run: (§1)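 Agar two-fold dilution MIC. Compounds were dissolved in 0.1 N NaOH and water, then serially diluted in melted Mueller-Hinton agar, with top concentrations starting at 128. Plates were inoculated at about 10 cfu and incubated at 35 °C for 18–24 h. MIC was taken as the lowest concentration giving 90% inhibition of growth.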

[2] = system: Staphylococcus epidermidis; test: Antibacterial activity against methicillin-resistant Staphylococcus epidermidis 13-3 after 18 to 24 hrs by two-fold serial dilution method; type: functional
How it was run: (§2)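 Agar two-fold serial dilution in Mueller-Hinton agar. Strains came from the Chinese Center for Disease Control and Prevention. Compounds were dissolved in 0.1 N NaOH and water, then diluted in melted agar to final levels stepping down from 128. Plates were inoculated with bacterial cfu and incubated at 35 C for 18–24 h. MIC is the lowest concentration giving 90% growth inhibition.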

Staphylococcus aureus [3] = test: Antibacterial activity against methicillin-sensitive Staphylococcus aureus ATCC 29213 after 18 to 24 hrs by two-fold serial dilution method; type: functional; how it was run: as §2
Staphylococcus aureus [4] = test: Antibacterial activity against methicillin-resistant Staphylococcus aureus ATCC 33591 after 18 to 24 hrs by two-fold serial dilution method; type: functional; how it was run: as §2
Enterococcus faecalis [5] = test: Antibacterial activity against Enterococcus faecalis ATCC 29212 after 18 to 24 hrs by two-fold serial dilution method; type: functional; how it was run: as §1
Enterococcus faecalis [6] = test: Antibacterial activity against Enterococcus faecalis ATCC 51299 after 18 to 24 hrs by two-fold serial dilution method; type: functional; how it was run: as §1
Enterococcus faecium [7] = test: Antibacterial activity against Enterococcus faecium ATCC 700221 after 18 to 24 hrs by two-fold serial dilution method; type: functional; how it was run: as §1
Enterococcus faecium [8] = test: Antibacterial activity against Enterococcus faecium 13-7 after 18 to 24 hrs by two-fold serial dilution method; type: functional; how it was run: as §1
Escherichia coli [9] = test: Antibacterial activity against extended-spectrum beta-lactamase deficient Escherichia coli ATCC 25922 after 18 to 24 hrs by two-fold serial dilution method; type: functional; how it was run: as §1
Escherichia coli [10] = test: Antibacterial activity against extended-spectrum beta-lactamase harboring Escherichia coli ATCC 35218 after 18 to 24 hrs by two-fold serial dilution method; type: functional; how it was run: as §2
Klebsiella pneumoniae [11] = test: Antibacterial activity against extended-spectrum beta-lactamase harboring Klebsiella pneumoniae ATCC 700603 after 18 to 24 hrs by two-fold serial dilution method; type: functional; how it was run: as §2
Klebsiella pneumoniae [12] = test: Antibacterial activity against extended-spectrum beta-lactamase deficient Klebsiella pneumoniae 15-2 after 18 to 24 hrs by two-fold serial dilution method; type: functional; how it was run: as §1
Pseudomonas aeruginosa = test: Antibacterial activity against Pseudomonas aeruginosa ATCC 27853 after 18 to 24 hrs by two-fold serial dilution method; type: functional; how it was run: as §1
[13] = system: Acinetobacter calcoaceticus; test: Antibacterial activity against Acinetobacter calcoaceticus ATCC 19606 after 18 to 24 hrs by two-fold serial dilution method; type: functional; how it was run: as §1
Enterobacter cloacae = test: Antibacterial activity against Enterobacter cloacae ATCC 43560 after 18 to 24 hrs by two-fold serial dilution method; type: functional
Klebsiella aerogenes = test: Antibacterial activity against Enterobacter aerogenes ATCC 13048 after 18 to 24 hrs by two-fold serial dilution method; type: functional; how it was run: as §1
Serratia marcescens = test: Antibacterial activity against Serratia marcescens ATCC 21074 after 18 to 24 hrs by two-fold serial dilution method; type: functional; how it was run: as §1
Morganella morganii = test: Antibacterial activity against Morganella morganii ATCC 25830 after 18 to 24 hrs by two-fold serial dilution method; type: functional; how it was run: as §1
Providencia rettgeri = test: Antibacterial activity against Providencia rettgeri ATCC 31052 after 18 to 24 hrs by two-fold serial dilution method; type: functional; how it was run: as §1
Proteus vulgaris = test: Antibacterial activity against Proteus vulgaris ATCC 29905 after 18 to 24 hrs by two-fold serial dilution method; type: functional; how it was run: as §1
Proteus mirabilis = test: Antibacterial activity against Proteus mirabilis 13-1 after 18 to 24 hrs by two-fold serial dilution method; type: functional; how it was run: as §1
[14] = system: Stenotrophomonas maltophilia; test: Antibacterial activity against Stenotrophomonas maltophilia ATCC 13636 after 18 to 24 hrs by two-fold serial dilution method; type: functional; how it was run: as §1
Citrobacter freundii = test: Antibacterial activity against extended-spectrum beta-lactamase harboring Citrobacter freundii ATCC 43864 after 18 to 24 hrs by two-fold serial dilution method; type: functional; how it was run: as §2
[15] = system: Mycobacterium tuberculosis; test: Antimycobacterial activity against Mycobacterium tuberculosis H37Rv after 7 days; type: functional; settings: 168 h
How it was run: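 Rapid direct susceptibility test in 48-well plates. Two-fold dilutions of compound from DMSO stocks were mixed with an equal volume of bacterial suspension. Medium-only wells served as growth controls and water-only wells as no-growth controls. Plates were sealed and held at 37 C in a humid box, and controls were checked at 3 days. MIC (90% growth inhibition) was read visually by high-magnification observation of the cells and re-read at 7 days.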

[16] = Cytotoxicity against African green monkey Vero cells assessed as reduction in cell viability after 72 hrs by MTT assay; type: cell-based; settings: chlorocebus sabaeus
How it was run: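 VERO cells were kept in MEM with Earle's salts and 10% FBS at 37 °C, 5% CO2. They were seeded in 96-well plates and allowed to recover for 24 h. Cells were then exposed to compounds in DMSO over a series from 1000 down to 4 for 72 h. Viability was read by MTT, and CC50 was calculated by Bliss analysis.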

[17] = system: Mycobacterium tuberculosis; test: Potency index, ratio of ciprofloxacin MIC90 to compound MIC90 for Mycobacterium tuberculosis H37Rv; type: functional
[18] = system: Mycobacterium tuberculosis; test: Potency index, ratio of rifampicin MIC90 to compound MIC90 for Mycobacterium tuberculosis H37Rv; type: functional
[19] = Cmax in ICR mouse at 50 mg/kg, po administered as single dose by HPLC analysis; type: ADME, organism-based; parameters: dose 50 mg/kg, route oral; settings: in vivo
How it was run: (§3)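 Mice (3 per group), fasted overnight, given a single oral dose of 50 mg/kg as a suspension in 0.5% CMC. Jugular vein blood taken at 0.25, 0.5, 1, 2, 4, 6, 8 and 24 h. Serum proteins precipitated with acetonitrile and centrifuged; the dried supernatant was redissolved in acetonitrile for HPLC. PK parameters were derived directly from the concentration–time data.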

[20] = Tmax in ICR mouse at 50 mg/kg, po administered as single dose by HPLC analysis; type: ADME, organism-based; settings: in vivo; how it was run: as §3
[21] = AUC (0 to infinity) in ICR mouse at 50 mg/kg, po administered as single dose by HPLC analysis; type: ADME, organism-based; parameters: dose 50 mg/kg, route oral, time infinity; settings: in vivo; how it was run: as §3
[22] = Elimination half life in ICR mouse at 50 mg/kg, po administered as single dose by HPLC analysis; type: ADME, organism-based; settings: in vivo, read-out: beta t1/2 (converted)
[23] = Half life in mouse microsomes; type: ADME, Microsome

Compound | MIC90 [1] [µg/mL] | MIC90 [2] [µg/mL] | MIC90 (Staphylococcus aureus [3]) [µg/mL] | MIC90 (Staphylococcus aureus [4]) [µg/mL] | MIC90 (Enterococcus faecalis [5]) [µg/mL] | MIC90 (Enterococcus faecalis [6]) [µg/mL] | MIC90 (Enterococcus faecium [7]) [µg/mL] | MIC90 (Enterococcus faecium [8]) [µg/mL] | MIC90 (Escherichia coli [9]) [µg/mL] | MIC90 (Escherichia coli [10]) [µg/mL] | MIC90 (Klebsiella pneumoniae [11]) [µg/mL] | MIC90 (Klebsiella pneumoniae [12]) [µg/mL] | MIC90 (Pseudomonas aeruginosa) [µg/mL] | MIC90 [13] [µg/mL] | MIC90 (Klebsiella aerogenes) [µg/mL] | MIC90 (Serratia marcescens) [µg/mL] | MIC90 (Morganella morganii) [µg/mL] | MIC90 (Providencia rettgeri) [µg/mL] | MIC90 (Proteus vulgaris) [µg/mL] | MIC90 (Proteus mirabilis) [µg/mL] | further results
CCO/N=C1\C(=O)N(CCCN2CCN(c3cc4c(cc3F)c(=O)c(C(=O)OCCCN3C(=O)/C(=N/OCC)c5cc(C)ccc53)cn4C3CC3)CC2)c2ccc(C)cc21 | 32 (≈ 39 µM) | 64 (≈ 78.1 µM) | 64 (≈ 78.1 µM) | 128 (≈ 156 µM) | 64 (≈ 78.1 µM) | 128 (≈ 156 µM) | 128 (≈ 156 µM) | > 128 | 16 (≈ 19.5 µM) | 16 (≈ 19.5 µM) | 128 (≈ 156 µM) | 32 (≈ 39 µM) | 128 (≈ 156 µM) | 64 (≈ 78.1 µM) | 64 (≈ 78.1 µM) | 64 (≈ 78.1 µM) | 32 (≈ 39 µM) | 64 (≈ 78.1 µM) | 64 (≈ 78.1 µM) | 64 (≈ 78.1 µM) | MIC90 (Enterobacter cloacae): 128 µg/mL (≈ 156 µM); MIC90 [14]: 128 µg/mL (≈ 156 µM); MIC90 (Citrobacter freundii): 64 µg/mL (≈ 78.1 µM); MIC90 [15]: 50 µg/mL (≈ 61 µM); CC50 at 72 h [16]: 64 µg/mL (≈ 78.1 µM)
Cc1ccc2c(c1)C(=O)C(=O)N2CCCN1CCN(c2cc3c(cc2F)c(=O)c(C(=O)O)cn3C2CC2)CC1 | 0.125 (≈ 0.235 µM) | 2 (≈ 3.76 µM) | 0.125 (≈ 0.235 µM) | 0.125 (≈ 0.235 µM) | 0.5 (≈ 0.939 µM) | 0.5 (≈ 0.939 µM) | 4 (≈ 7.51 µM) | 32 (≈ 60.1 µM) | ≤ 0.03 | ≤ 0.03 | 1 (≈ 1.88 µM) | 0.06 (≈ 0.113 µM) | 2 (≈ 3.76 µM) | 0.25 (≈ 0.469 µM) | 0.06 (≈ 0.113 µM) | 0.25 (≈ 0.469 µM) | ≤ 0.03 | ≤ 0.03 | ≤ 0.03 | ≤ 0.03 | MIC90 (Enterobacter cloacae): ≤ 0.03 µg/mL; MIC90 [14]: 0.06 µg/mL (≈ 0.113 µM); MIC90 (Citrobacter freundii): ≤ 0.03 µg/mL; MIC90 [15]: 0.1 µg/mL (≈ 0.188 µM); CC50 at 72 h [16]: 64 µg/mL (≈ 120 µM); Ratio [17]: 4; Ratio [18]: 8; Cmax [19]: 1230 ng/mL; Tmax [20]: 1.3 h; AUC(0-inf) [21]: 4990 ng·h/mL; half-life [22]: 4.1 h; half-life [23]: 0.517 h
O=C(O)c1cn(C2CC2)c2cc(N3CCNCC3)c(F)cc2c1=O [CIPROFLOXACIN] | 0.125 (≈ 0.377 µM) | 64 (≈ 193 µM) | 0.25 (≈ 0.754 µM) | 0.5 (≈ 1.51 µM) | 0.5 (≈ 1.51 µM) | 0.5 (≈ 1.51 µM) | 8 (≈ 24.1 µM) | 128 (≈ 386 µM) | ≤ 0.03 | ≤ 0.03 | 0.5 (≈ 1.51 µM) | ≤ 0.03 | 0.25 (≈ 0.754 µM) | 0.5 (≈ 1.51 µM) | ≤ 0.03 | 0.06 (≈ 0.181 µM) | ≤ 0.03 | ≤ 0.03 | ≤ 0.03 | ≤ 0.03 | MIC90 [14]: 2 µg/mL (≈ 6.04 µM); MIC90 (Citrobacter freundii): ≤ 0.03 µg/mL; MIC90 [15]: 0.78 µg/mL (≈ 2.35 µM); CC50 at 72 h [16]: 128 µg/mL (≈ 386 µM); Cmax [19]: 3130 ng/mL; Tmax [20]: 1.8 h; AUC(0-inf) [21]: 17800 ng·h/mL
